Rows were chosen to be rich in hits. Some 1.9% of all compounds tested hit in one or more screens of this group.
Hck-Nef inh: inhibitors of Nef-activated human Hck kinase, primary screen, biochemical, Z-Lyte FRET, 384-well, Hck-YEEI; Tyrosine-protein kinase HCK (Homo sapiens), P08631; AID 463187, 2010; inhibition, % at 20 µM; Recombinant Hck-YEEI plus Nef, Z-Lyte FRET kinase assay; 220,000 compounds, 0.68% hits;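 active = Hck-Nef kinase inhibition above about 50%, limit read from the data; inactive = inhibition below that limit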;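 also: 0% = DMSO with Hck plus Nef and 100% = Hck alone without Nef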
Target sequence (P08631 whole entry, looked up): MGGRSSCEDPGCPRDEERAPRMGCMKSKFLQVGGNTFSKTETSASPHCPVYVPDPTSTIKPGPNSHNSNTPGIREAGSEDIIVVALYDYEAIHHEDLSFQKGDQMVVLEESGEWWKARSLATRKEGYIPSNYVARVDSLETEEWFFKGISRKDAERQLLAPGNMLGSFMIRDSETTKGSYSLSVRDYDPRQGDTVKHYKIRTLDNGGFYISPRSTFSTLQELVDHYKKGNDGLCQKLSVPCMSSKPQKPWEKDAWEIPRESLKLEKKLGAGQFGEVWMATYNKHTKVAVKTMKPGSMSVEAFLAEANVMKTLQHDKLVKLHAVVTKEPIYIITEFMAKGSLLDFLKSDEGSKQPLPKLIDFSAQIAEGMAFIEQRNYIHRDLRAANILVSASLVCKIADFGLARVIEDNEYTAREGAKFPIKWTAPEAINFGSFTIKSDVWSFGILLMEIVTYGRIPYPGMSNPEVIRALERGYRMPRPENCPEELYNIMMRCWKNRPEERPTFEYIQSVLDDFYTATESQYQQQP
RanGTP-Impb inh: inhibitors of RanGTP-importin-beta interaction, primary screen, biochemical, FRET, CFP-Ran, YFP-importin-beta, homogeneous. inhibition, % (test concentration not listed). cell-free CFP-Ran/YFP-importin-beta FRET ratio. Ran GTPase (GTP-bound) - importin-beta complex. 300,000 compounds, 1.1% hits;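 active = more than half of the replicate wells show a fall in the fluorescence ratio signal beyond about 16%, limit read from the data, passing the limit was not always enough; inconclusive = exactly half of the replicate wells pass the set limit; inactive = fewer than half of replicates pass the limit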;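 also: 0% = DMSO wells and 100% = Ran loaded with GDP instead of GTP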
Runt-SMMHC FRET: inhibitors of RUNX1 Runt–CBFb-SMMHC binding, primary screen, biochemical, FRET, Cerulean-Runt, Venus-CBFb-SMMHC, uHTS. AID 1434, 2008. Cerulean-Runt/Venus-CBFb-SMMHC FRET ratio 530/480, 1 h. 220,000 compounds, 0.74% hits. inhibition, % at 20 µM. Runt-related transcription factor 1 (Homo sapiens) + Core-binding factor subunit beta …;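 active = mean inhibition across duplicate retests at 20 µM reaching about 50%, limit read from the data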;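 also: 0% = DMSO wells and 100% = wells with excess untagged CBFb-SMMHC; inhibitors lower the FRET ratio by blocking Runt binding to CBFb-SMMHC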
Runt-CBFb FRET: inhibitors of RUNX1 Runt–CBFb binding, primary screen, biochemical, FRET, Cerulean-Runt, Venus-CBFb, uHTS | inhibition, % at 20 µM | Cerulean-Runt/Venus-CBFb FRET ratio 530/480, 1 h | AID 1496, 2009 | 220,000 compounds, 0.46% hits;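 active = inhibition over about 50% at 20 µM in the single-dose screen, limit read from the data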;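 also: 0% = DMSO wells and 100% = excess unlabeled CBFb competitor control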
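Measured by: fluorescence energy transfer, 422 nm excitation, 530/480 nm emission; test system: Cerulean-tagged RUNX1 Runt domain (FRET donor) fusion protein; buffer or medium: Tris pH 7.5 buffer with BSA; compound: one dose, 20 µM compound, 1% DMSO; times: two 1 h room-temperature incubations shielded from light; benchmarks: unlabeled CBFb 5 µM, positive control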
Starred values were filed as active, the others as inactive.

For Cc1nc(NCCCn2ccnc2)c2ccccc2n1 the results were Hck-Nef inh -7, RanGTP-Impb inh -1, Runt-SMMHC FRET -4 and Runt-CBFb FRET -1.
Cc1c(C#N)c2ccccc2n1CC(=O)NCC1CCCO1 (stereo unspecified) was read as Hck-Nef inh 1, RanGTP-Impb inh 6, Runt-SMMHC FRET 12 and Runt-CBFb FRET 2.
For O=C(Nc1ccc(F)c([N+](=O)[O-])c1)c1ccc2c(c1)C(=O)OC2=O the results were Hck-Nef inh 28, Runt-SMMHC FRET -4 and Runt-CBFb FRET 1.
For CC1CCC(C(C)C)C2=C1C(C#N)(C#N)C(C#N)(C#N)C(c1ccccc1)N2 (stereo unspecified) the results were Hck-Nef inh 18, RanGTP-Impb inh -4, Runt-SMMHC FRET -3 and Runt-CBFb FRET 8.
Screening O=C(Nc1cccc(Cl)c1)c1cc(N=Nc2ccc([N+](=O)[O-])cc2Cl)ccc1O returned Hck-Nef inh 83*, RanGTP-Impb inh -1, Runt-SMMHC FRET -14 and Runt-CBFb FRET -4.
For Cc1cnccc1CNC(=O)C1CCC(=O)N(Cc2ccc(Cl)cc2)C1 (stereo unspecified) the results were RanGTP-Impb inh 5.
Screening COc1ccc(C(=O)NNC2=CC(=O)CC(C)(C)C2)cc1OC returned Hck-Nef inh 7, RanGTP-Impb inh 26*, Runt-SMMHC FRET 2 and Runt-CBFb FRET 4.
Screening Cc1ccc(-n2c(C)cc(/C=N/NC(=O)Cn3c4ccccc4c(=O)c4ccccc43)c2C)cc1 returned Hck-Nef inh 38 and Runt-CBFb FRET 106*.
CC1(C)CC(=O)C2=C(C1)OC1=C(C(=O)CC(C)(C)C1)C2c1ccc(O)cc1O was read as Hck-Nef inh 0, RanGTP-Impb inh 93*, Runt-SMMHC FRET 42 and Runt-CBFb FRET 6.
Screening CC(C)(C)c1ccc(C(=O)NNc2cc(N3CCCCC3)nc(N3CCCCC3)n2)cc1 returned Hck-Nef inh 1, RanGTP-Impb inh 5, Runt-SMMHC FRET -4 and Runt-CBFb FRET -10.
Screening CCN(CC)c1ccc(/C=N/NC(=O)c2ccoc2C)cc1 returned Hck-Nef inh 61*, RanGTP-Impb inh -2, Runt-SMMHC FRET 21 and Runt-CBFb FRET 8.
Screening O=C(CCc1nnc2ccc(NCc3ccccc3)nn12)NC1CCCCC1 returned RanGTP-Impb inh -4.
For O=C(Cn1c2ccccc2c(=O)c2ccccc21)Nc1cccc(F)c1 the results were Hck-Nef inh 10, RanGTP-Impb inh 60*, Runt-SMMHC FRET 63* and Runt-CBFb FRET 76*.
For Cc1cccc(C)c1NC(=O)CSc1nnc(C2CCCCC2)o1 the results were RanGTP-Impb inh 2.
Screening Cc1c(Cc2ccccc2)c(NCCN(C)C)n2c(nc3ccccc32)c1C#N returned Hck-Nef inh 13, RanGTP-Impb inh 26*, Runt-SMMHC FRET 81* and Runt-CBFb FRET 30.
CCCn1c(=N)c(C(=O)NCC2CCCO2)cc2c(=O)n3cccc(C)c3nc21 (stereo unspecified) was read as Hck-Nef inh 192*, RanGTP-Impb inh 184*, Runt-SMMHC FRET 38 and Runt-CBFb FRET 12.
`Nc1ccc(-n2c(N)c(C(=O)NCc3ccc4c(c3)OCO4)c3nc4ccccc4nc32)cc1` gave Hck-Nef inh 7 and RanGTP-Impb inh 1.
Screening COc1cc(/C=C2\SC(=S)N(C(C(=O)O)c3ccccc3)C2=O)ccc1O (stereo unspecified) returned Hck-Nef inh 10, RanGTP-Impb inh -18, Runt-SMMHC FRET -162 and Runt-CBFb FRET -52.
Cc1cccn2c(=O)c3cc(C(=O)NC4CCCC4)c(=N)n(Cc4ccc(F)cc4)c3nc12 was read as RanGTP-Impb inh 178*.
CC1(C)Cc2c(C#N)c(SCC(=O)c3ccccc3)nc(N3CCOCC3)c2CS1 was read as Hck-Nef inh -1, RanGTP-Impb inh 2, Runt-SMMHC FRET -2 and Runt-CBFb FRET 10.
N#Cc1cc2c(=O)n3ccccc3nc2n(CCN2CCOCC2)c1=O was read as Runt-SMMHC FRET 143* and Runt-CBFb FRET 103*.
Screening c1ccc(Cn2c(-c3cccs3)nc3nc4ccccc4nc32)cc1 returned Hck-Nef inh 1, RanGTP-Impb inh inconclusive, Runt-SMMHC FRET 65* and Runt-CBFb FRET 23.
For O=C(c1ccco1)N1C(=O)c2cccc3cccc1c23 the results were Hck-Nef inh 6, Runt-SMMHC FRET -6 and Runt-CBFb FRET -2.
`O=c1[nH]c2ccccc2nc1-c1c[nH]c2ccccc12` gave RanGTP-Impb inh 48*.
Screening CC(=O)c1ccc(NC(=O)c2ccc3nc(-c4ccco4)c(-c4ccco4)nc3c2)cc1 returned Hck-Nef inh 0, RanGTP-Impb inh 35*, Runt-SMMHC FRET -69 and Runt-CBFb FRET -4.
COc1ccc(N(C(=O)c2snc(C(N)=O)c2N)C(C(=O)NC2CCCC2)c2ccco2)cc1 (stereo unspecified) was read as RanGTP-Impb inh 1.
For O=C(O)c1c2c(nc3ccccc13)/C(=C/c1ccc(O)cc1)CC2 the results were Hck-Nef inh -19, RanGTP-Impb inh -10, Runt-SMMHC FRET 86* and Runt-CBFb FRET 20.
CCC(=O)N1c2ccccc2NC2=C(C(=O)CC(C)(C)C2)C1c1ccc(O)c(OC)c1 (stereo unspecified) was read as RanGTP-Impb inh 9.
Cc1cc(N2CCOCC2)nc(N)n1 was read as Hck-Nef inh 21, RanGTP-Impb inh 3, Runt-SMMHC FRET 0 and Runt-CBFb FRET 0.
Screening COc1cc(C)ccc1OCCOCCOc1cc(C)c(C)cc1Br returned Hck-Nef inh 2, RanGTP-Impb inh 3, Runt-SMMHC FRET -3 and Runt-CBFb FRET -4.
`O=CN(/C=C1\Sc2ccccc2C1=O)Cc1ccccc1` gave Hck-Nef inh 15, RanGTP-Impb inh inconclusive, Runt-SMMHC FRET 67* and Runt-CBFb FRET 37.
For CCN(CC)c1ccc(C(=O)O)cc1 the results were Hck-Nef inh 1, RanGTP-Impb inh 6, Runt-SMMHC FRET 3 and Runt-CBFb FRET -1.
Screening Cc1ccc2nc(NCCCO)nc(-c3ccccc3)c2c1 returned Hck-Nef inh 6, RanGTP-Impb inh 30*, Runt-SMMHC FRET 59 and Runt-CBFb FRET 29.
`O=C(N/N=C\C=C\c1ccc2c(c1)OCO2)C1COc2cc3ccccc3cc2O1` (stereo unspecified) gave Hck-Nef inh 4, RanGTP-Impb inh 19*, Runt-SMMHC FRET 2 and Runt-CBFb FRET 1.
COc1ccccc1C(=O)NNC(=O)C(=O)NCc1ccccc1 was read as Hck-Nef inh 15, RanGTP-Impb inh 2, Runt-SMMHC FRET 2 and Runt-CBFb FRET 0.
For Cc1cccc2cc(C#N)c(NCCNS(=O)(=O)c3ccccc3)nc12 the results were Hck-Nef inh 22, RanGTP-Impb inh 13, Runt-SMMHC FRET 58* and Runt-CBFb FRET 26.
Cc1nc2ccccc2n1CSc1ccccc1 was read as Hck-Nef inh 7, RanGTP-Impb inh 0, Runt-SMMHC FRET 2 and Runt-CBFb FRET 1.

Screening data (PubChem BioAssay)
